This is a sample that favours compounds with a hit; in the whole collection about 3.9% have one here.
SR-BI HDL uptake = blocks mouse SR-BI lipid uptake from DiI-HDL | Q61009 | ldlA[mSR-BI] CHO cells, DiI-HDL uptake fluorescence, 3 h | inhibition, % at 12.5 µM | 320,000 compounds, 0.96% hits | AID 488896;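 active = mean replicate inhibition of at least 70% and a set share of replicates each scoring 70 or more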;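 also: 0% = median of neutral control wells and 100% = median of positive control wells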
ABCB6 inh 2 = inhibitors of human ABC transporter ABCB6 | Q9NP58 | K562-ABCB6 porphyrin accumulation, flow cytometry, 1 h; active compounds read low | fluorescence ratio to DMSO, % at 10 µM | 360,000 compounds, 0.19% hits;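 active = fluorescence ratio to DMSO below 75%, the collection mean minus 3 SD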;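 also: signal is porphyrin accumulated inside mitochondria; 100% equals median channel fluorescence of DMSO control wells; lower ratio means ABCB6 inhibition with less porphyrin fluorescence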
AHR act = activators of human aryl hydrocarbon receptor | P35869 | AHR-responsive luciferase reporter cells, luminescence | activation, % at 5 µM | 320,000 compounds, 2.5% hits | AID 2796; in the data active = activation above about 47%;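 also: 0% = vehicle wells and 100% = reference agonist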
HIF activator = HIF pathway transcriptional activation; U2OS HRE-luciferase reporter, luminescence; normalized: DMSO 0%, desferrioxamine 100%; activation, % at 7.5 µM (by protocol); 300,000 compounds, 0.32% hits; AID 1910;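 active = mean activation of at least 10% of the iron chelator positive control signal, with at least half of replicates also reaching 10%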
SR-BI DiI-HDL act = activators of SR-BI mediated HDL lipid uptake; AID 504775; CHO ldlA[mSR-BI] cells, DiI-HDL uptake fluorescence, 3 h; 100 = double the neutral-control signal; 320,000 compounds, 0.096% hits; activation, % at 12.5 µM;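 active = mean replicate activation of at least 60% and every replicate at or above 60%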;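 also: 0% = median plate neutral-control signal and 100% = twice that signal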
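Material: SR-BI-overexpressing, LDLR-lacking CHO cells | Dosing: Single compound concentration, delivered by pin transfer | Probe or stimulus: Labelled HDL, 10 µg/mL | Signal: Bottom-read cell fluorescence after medium removal, ex 550/em 595 nm | Schedule: 3 h, 37 °C | Evaluation: HDL uptake via cellular fluorescence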
GAA850 FXN act = frataxin GAA850 promoter activation | HEK293 lucGAA850 FXN promoter luciferase reporter, 24 h; percent of 10 µM SAHA response | activation, % at 6 µM | AID 540364 | 360,000 compounds, 0.56% hits;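 active = activation above the average of all compounds screened plus 3 SD, cutoff fixed separately per campaign, cut at about 7.5% in these data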;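 also: 0% = DMSO wells and 100% = 10 µM SAHA wells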
The depositor's hits bear a star; . = not tested or not shown.

SMILES	SR-BI HDL uptake	ABCB6 inh 2	AHR act	HIF activator	SR-BI DiI-HDL act	GAA850 FXN act
C/C(=N\NC(=O)COc1ccccc1[N+](=O)[O-])c1cccc(NC(=O)c2ccncc2)c1	80.7*	93.0	16.1	1.4	-80.7	-0.5
Oc1ccc(-c2cn3c(n2)SCC3)cc1	-25.7	98.0	65.3*	-0.2	.	0.2
Brc1ccc(N/N=C(/N=Nc2nn[nH]n2)c2ccccc2)cc1	46.5	97.0	-2.5	83.6*	-46.5	-4.0
COC(=O)Cc1csc(NC(=O)c2ccc3ncsc3c2)n1	30.9	92.0	3.0	.	-30.9	0.0
CC(NC(=O)Cn1nc(C(=O)O)c2ccccc2c1=O)c1ccccc1 (centres undefined)	18.5	91.0	1.4	0.1	-18.5	0.8
CCCc1ccc(NC(=O)C2CCN(c3cnccn3)CC2)cc1	17.0	92.0	3.1	0.3	-17.0	-0.1
CC(C)(C)OC(=O)N1CCN(C(=O)OCC2c3ccccc3-c3ccccc32)CC1C(=O)O (centres undefined)	-34.9	92.0	2.8	0.0	34.9	0.2
CCc1ccc(NC(=O)COc2coc(CN3CCc4ccccc4C3)cc2=O)cc1	27.1	96.0	1.2	-0.3	-27.1	0.3
COc1ccc(CCN(C)CC(=O)Nc2cc(C)nc3ccccc23)cc1OC	2.3	98.0	1.6	-0.6	-2.3	-1.2
COc1ccccc1C(=O)NNC(=O)c1cccc(O)c1	-6.7	98.0	38.5	1.6	6.7	3.7
O=C(Cc1ccccn1)c1ccc(Cl)cc1	-5.9	96.0	1.9	-2.2	5.9	5.4
CC1CCN(Cc2c(C(=O)N/N=C/c3cc(Br)ccc3O)nnn2-c2nonc2N)CC1	102.7*	98.0	4.9	53.4*	-102.6	-8.2
COC(=O)N/N=C\c1cc(Br)ccc1OCc1ccccc1	49.5	93.0	29.4	0.4	-49.5	6.0
COc1cc(NC(=O)c2ccc3c(c2)OCO3)c2ncccc2c1	78.0*	87.0	65.5*	1.8	-78.0	3.5
CC(C)Sc1oc(-c2ccco2)nc1S(=O)(=O)c1ccccc1	-1.6	82.0	1.3	-0.2	1.6	3.0
CN(C)c1ccc(CNC(=O)CCS(=O)(=O)c2ccc3c(c2)oc(=O)n3C)cc1	-4.3	109.0	1.3	32.8*	4.3	1.1
O=c1c2cc(Br)ccc2nc(-c2ccccc2)n1O	-19.0	98.0	47.6*	1.7	19.0	2.2
O=C(O)c1ccccc1C(=O)N1N=C2/C(=C/c3cccc([N+](=O)[O-])c3)CCCC2C1c1cccc([N+](=O)[O-])c1 (centres undefined)	4.9	92.0	5.5	-0.5	-4.9	1.4
CCOC(=O)c1nc(NNC(=O)c2ccc([N+](=O)[O-])cc2)sc1C	90.5*	93.0	12.5	-1.5	-90.5	-3.9
Cc1cccc2c(N)c3c(nc12)N(C)CC3	-21.8	97.0	13.1	-0.1	21.8	3.4
COc1cc(C(=O)Nc2ccc(N(C)C)cc2)c([N+](=O)[O-])cc1OC	17.1	103.0	5.6	1.9	-17.0	3.7
O=C1/C(=C\c2ccccc2)CCc2c1[nH]c1ccccc21	16.6	100.0	20.4	2.3	-16.6	-2.6
Cn1cc(/C=N/NC(=O)COc2ccccc2[N+](=O)[O-])c2ccccc21	31.3	100.0	58.4*	0.3	-31.3	-0.2
CCn1c(SCC(=O)Nc2ccc(NC(=O)c3ccco3)c(OC)c2)nc2ccccc2c1=O	64.4	99.0	-3.0	0.3	-64.4	1.5
COc1ccc(-c2sc3ccc(OC)cc3c2-c2ccc(OC)nc2)cc1	74.7*	101.0	8.4	.	-74.7	1.1
SMILES	SR-BI HDL uptake	ABCB6 inh 2	AHR act	HIF activator	SR-BI DiI-HDL act	GAA850 FXN act
O=C(Nc1cc2c3c(c1)CC(=O)N3CCC2)c1ccc(Cl)cc1	78.7*	104.0	20.0	1.4	-78.7	2.1
Cc1ccccc1C(=O)Nc1cccc(C(=O)N/N=C/c2cc(Cl)cc([N+](=O)[O-])c2O)c1	102.1*	91.0	34.4	-0.1	-102.1	3.6
Cc1ccc(NS(=O)(=O)c2ccc3c(c2)n(C)c(=O)n3C)cc1	-135.3	102.0	3.1	-0.4	135.3*	-0.3
Cc1ccc2cc3cc(C(=O)NCc4ccc5c(c4)OCO5)oc3nc2c1	-22.7	110.0	.	-24.5	22.7	-2.4
O=C(NN=C1c2ccccc2-c2ccccc21)c1ccccc1Br	33.8	97.0	41.2	-0.6	-33.8	-1.2
COc1cccc(NC(=O)c2ccc3c(c2)N(C)CCS3)c1	91.4*	98.0	19.6	3.4	-91.4	3.1
CC(=O)C1=C(O)C(=O)N(CCc2c[nH]c3ccccc23)C1c1ccco1 (centres undefined)	8.0	98.0	3.5	0.2	-8.0	-1.2
COc1cc(/C=C2\SC(N)=NC2=O)ccc1O	-26.2	99.0	.	0.8	26.2	-4.4
O/N=C/c1ccc(OCc2ccccc2)c(Br)c1	12.6	101.0	-4.4	2.8	-12.6	4.6
CCOC(=O)CSc1nc(-c2ccccc2)nc2c1oc1ccccc12	4.1	106.0	47.8*	-0.3	-4.1	1.6
O=C(CCc1ccccc1)n1nc(-c2ccco2)nc1SCc1ccccc1	-15.5	105.0	.	.	15.5	6.6
COc1ccccc1-c1noc(-c2ccccc2C(=O)Nc2ccccc2)n1	-7.6	94.0	47.1*	-0.2	7.6	2.5
CCN(C(=O)COC(=O)CCC1CCCC1)c1c(N)n(Cc2ccccc2)c(=O)[nH]c1=O	-9.8	94.0	.	.	9.8	0.6
O=C(NN=C1c2ccccc2-c2ccccc21)c1ccccc1	39.0	98.0	59.3*	-0.3	-39.0	4.7
COc1ccc(-c2cc(C(=O)NCC3CCCO3)on2)cc1OC (centres undefined)	-5.9	100.0	4.6	0.0	5.9	-0.7
Cc1ccc(N=Cc2cc(Br)cc(Cl)c2O)cc1	-8.8	113.0	3.3	0.5	8.8	0.9
O=C(c1ccc(CN2CCOCC2)cc1)N1CCC(Cc2ccccc2)CC1	8.7	98.0	-1.1	0.3	-8.7	-1.3
COc1cccc(/C=N/NC(=O)CSCC(=O)Nc2ccccc2)c1O	-5.8	105.0	11.0	17.3*	5.8	-3.0
Cc1ccccc1NS(=O)(=O)c1ccc2c(c1)NC(=O)CO2	2.2	101.0	-2.2	-0.4	-2.2	1.4
O=C(NCc1cccnc1)c1cc(Cl)ccc1[N+](=O)[O-]	-7.6	98.0	73.6*	-0.1	7.6	1.5
CCc1ccc(CNC(=O)c2nn(C)c3c2CS(=O)(=O)c2ccccc2-3)cc1	13.5	97.0	0.8	-0.2	-13.5	1.9
CCS(=O)(=O)Nc1ccc(-c2nc3cccnc3s2)cc1	3.3	104.0	65.6*	-1.7	-3.3	-0.7

High-throughput results as filed in PubChem.
